Results as given in PubChem BioAssay.
The source made the active and inactive calls.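 How the source made its calls, unless noted: active means inhibition at or above 50% relative to wild type and mutant plate controls; inactive means inhibition below 50%.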

Tests used:
[1] = inhibitors of TNFa-induced NFkB p65 translocation, primary screen, imaging, HUVEC, MLSMR starter and 10KST1 sets (AID 438;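 active means inhibition above 20% together with a positive visual image hit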;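 further: compound added about 3h40 before a 20 min TNFalpha stimulation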;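 on inhibition: signal is the nuclear over cytoplasmic p65 intensity ratio per well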); conditions: HUVEC TNFa-induced p65 nuclear translocation; cell count: measured here: nuclei count (cytotoxicity indicator), at 2.08 µM unless noted; inhibition: at 2 µM, stronger effect = higher value unless noted
[2] = inhibitors of E-selectin induction by TNFa, primary screen, imaging, HUVEC, immunofluorescence, MLSMR starter and 10KST1 sets (AID 487;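 active means visually confirmed hit in the image check and inhibition above 20%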;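 on inhibition: signal is fraction of cell area covered by stained E-selectin grains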;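 on nuclei count: 100% = median nuclei count of all wells on the same plate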); conditions: HUVEC TNFalpha-induced E-selectin immunofluorescence imaging, at 2 µM; inhibition: stronger effect = higher value; nuclei count: measured here: cell number, toxicity
[3] = DUSP6 inhibitors restoring Erk phosphorylation by chemical complementation, primary imaging in DUSP6-transfected HeLa (AID 609;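 active means compounds giving at least 50% inhibition in the cell-based MKP-3 phosphatase rescue imaging test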;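 on inhibition: phospho-Erk level distribution per well compared with pooled transfected vehicle control wells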); conditions: HeLa MKP-3 transfected, phospho-Erk imaging KS statistic, at 10 µM
[4] = molecular target: Dual specificity protein phosphatase 6 (Homo sapiens) (UniProt Q16828); assay: as above; conditions: HeLa MKP-3 transfected, phospho-Erk imaging KS statistic, at 10 µM, stronger effect = higher value
[5] = molecular target: Voltage-gated potassium channel subunit beta-2 (Rattus norvegicus) (UniProt P62483); assay: KvBeta enzyme negative modulators, primary screen, biochemical, NADPH fluorescence (AID 622;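 active means fluorescence slope higher than the sample average by over 3 SD, cut at about -0.22 in these data, passing the limit was not always enough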;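 further: slope of raw intensity against log time taken from 70 to 1610 s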); conditions: recombinant KvBeta, 4-cyanobenzaldehyde reduction, at 10 µM, stronger effect = higher value
[6] = molecular target: Voltage-gated potassium channel subunit beta-2 (Rattus norvegicus) (UniProt P62483); assay: KvBeta positive modulators, primary screen, biochemical, NADPH fluorescence (AID 623;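 active means NADPH fluorescence slope more negative than the mean of all samples by about 3 SD, 99.7% confidence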;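 further: fluorescence intensity change per second fitted from 20 to 320 s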); conditions: Recombinant KvBeta, NADPH fluorescence decrease slope, 10 min; at 10 µM; stronger effect = lower value
[7] = molecular target: Alpha-2C adrenergic receptor (Homo sapiens) (UniProt P18825); assay: modulators of alpha2C/GIRK thallium flux, primary screen, cell-based, HEK293 alpha2C/GIRK1/2 (AID 624;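 active means fluorescence slope after compound addition differing from the mean of all screened samples at 99.7% confidence, in either direction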;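 further: slope of fluorescence ratio to pre-addition baseline per second over 15 to 24 s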); conditions: thallium flux BTC fluorescence, at 10 µM, actives lie on both sides
[8] = inhibitors of larval lipid processing in zebrafish, primary screen, whole organism, PED6 fluorescence, gall bladder and intestine (AID 686;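 active means a full or partial loss of lipid-probe fluorescence in the fish gall bladder, intestine or both, judged by eye; inactive means no fluorescence loss, or compound toxic to the fish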;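 further: larvae 5 to 7 days old with five fish per well; signal comes from phospholipase A2 cleavage of quenched PED6 carried via bile; overnight exposure to compound and PED6 before scoring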); conditions: Zebrafish larvae PED6 lipid processing, fluorescence scoring
Outline: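 Test system – live zebrafish larvae aged 5-7 days, whole organism · Buffer or medium – E3 fish medium · Reagent – quenched phospholipase substrate PED6, 100 nM final, ingested by larvae · Doses – 20 µM single dose · Incubation – overnight compound and PED6 incubation · Technique – visual fluorescence microscopy scoring of gall bladder, gut · Read-out basis – visual per-well fluorescence inhibition score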

[9] = inhibitors of Chlamydomonas gravitaxis, primary screen, whole organism, Chlamydomonas reinhardtii, WT vs cilia-less mutant, absorbance, 96-well (AID 463189); conditions: OD600 absorbance, 2 days, at 10 µM, stronger effect = higher value;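 further: 0% = wild type cc124 cells in DMSO and 100% = ciliumless bld1 mutant cells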
[10] = measured here: cell density z-score
[11] = measured here: nuclear c-Myc green intensity z-score
[12] = measured here: nuclear pErk red intensity z-score, stronger effect = higher value

Voltage-gated potassium channel subunit beta-2 (Rattus norvegicus), sequence (P62483 whole entry, looked up): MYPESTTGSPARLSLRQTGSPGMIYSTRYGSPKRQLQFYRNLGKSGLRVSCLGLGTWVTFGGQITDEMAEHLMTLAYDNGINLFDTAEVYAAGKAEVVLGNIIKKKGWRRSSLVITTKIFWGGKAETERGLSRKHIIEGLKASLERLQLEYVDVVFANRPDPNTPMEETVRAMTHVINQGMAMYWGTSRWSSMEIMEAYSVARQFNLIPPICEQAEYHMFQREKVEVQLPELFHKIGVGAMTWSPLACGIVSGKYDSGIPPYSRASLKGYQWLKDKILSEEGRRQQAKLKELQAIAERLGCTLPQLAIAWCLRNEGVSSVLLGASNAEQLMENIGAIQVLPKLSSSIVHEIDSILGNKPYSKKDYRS
Dual specificity protein phosphatase 6 (Homo sapiens), sequence (Q16828 whole entry, looked up): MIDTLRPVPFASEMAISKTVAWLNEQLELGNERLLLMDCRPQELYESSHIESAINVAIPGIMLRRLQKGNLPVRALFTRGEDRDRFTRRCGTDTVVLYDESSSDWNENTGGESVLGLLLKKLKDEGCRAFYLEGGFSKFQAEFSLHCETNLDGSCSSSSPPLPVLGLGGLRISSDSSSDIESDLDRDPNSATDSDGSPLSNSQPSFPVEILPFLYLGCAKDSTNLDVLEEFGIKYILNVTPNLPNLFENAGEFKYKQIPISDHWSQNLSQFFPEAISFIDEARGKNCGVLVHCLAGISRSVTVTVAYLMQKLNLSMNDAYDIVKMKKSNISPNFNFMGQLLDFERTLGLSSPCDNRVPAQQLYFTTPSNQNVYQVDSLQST
Alpha-2C adrenergic receptor (Homo sapiens), sequence (P18825 whole entry, looked up): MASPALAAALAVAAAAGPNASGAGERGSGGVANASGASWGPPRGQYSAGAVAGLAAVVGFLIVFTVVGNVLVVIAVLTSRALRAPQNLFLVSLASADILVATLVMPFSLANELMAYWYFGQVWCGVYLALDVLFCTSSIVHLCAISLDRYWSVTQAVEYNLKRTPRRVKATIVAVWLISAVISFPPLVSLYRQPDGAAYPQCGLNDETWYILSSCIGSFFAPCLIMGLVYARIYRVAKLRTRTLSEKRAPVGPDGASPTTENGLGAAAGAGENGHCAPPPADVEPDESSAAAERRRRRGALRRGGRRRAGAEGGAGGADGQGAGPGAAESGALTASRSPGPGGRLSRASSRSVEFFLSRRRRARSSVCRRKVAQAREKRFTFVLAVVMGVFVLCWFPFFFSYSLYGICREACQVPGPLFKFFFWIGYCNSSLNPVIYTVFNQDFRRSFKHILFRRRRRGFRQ

SMILES	cell count [1]	inhibition [1]	inhibition [2]	nuclei count [2] [%]	z-score [3, 10]	z-score [3, 11]	z-score [3, 12]	inhibition [4]	fluorescence slope [5]	NADPH fluorescence slope [6]	slope [7]	outcome [8]	inhibition [9]
O=C1c2ccccc2C(=O)N1Cc1nc2ccccc2c(=O)n1-c1cccnc1	485	-17.5% (inactive)	13.6% (inactive)	113	-1.74	-0.21	1.85	-4.27% (inactive)	-0.469 (inactive)	-1.2e-05 (inactive)	0.00521 (inactive)	inactive	6.55% (inactive)
O=c1[nH]c(=O)n(Cc2ccccc2)c(O)c1C=NCCN1CCNCC1	548	-7.6% (inactive)	-71.4% (inactive)	125	-0.72	0.623	-0.0503	7.93% (inactive)	-0.51 (inactive)	-3.8e-05 (inactive)	0.00654 (inactive)	inactive	-6.44% (inactive)
CC(=NCCO)c1c(O)n(C)c(=O)n(C)c1=O	608	-15.1% (inactive)	-3.1% (inactive)	90.8	2.05	-1.46	-1.21	31% (inactive)	-0.432 (inactive)	-4.7e-06 (inactive)	0.00689 (inactive)	inactive	-8.68% (inactive)
CN1CCc2nc3sc(C#N)c(N)c3c(-c3cccs3)c2C1	596	-16.8% (inactive)	-65% (inactive)	165	0.586	-0.275	0.463	6.51% (inactive)	-0.362 (inactive)	-6e-05 (inactive)	0.00412 (inactive)	inactive	-2.74% (inactive)
CCN(CC)c1ccc(N=Cc2c(O)n(-c3ccccc3C)c(=O)[nH]c2=O)cc1	337	3.8% (inactive)	-48.3% (inactive)	172	-0.126	0.959	0.0511	7.01% (inactive)	-0.394 (inactive)	-0.000163 (inactive)	0.00909 (inactive)	inactive	24.7% (inactive)
O=c1[nH]c(=O)n(Cc2ccco2)c(O)c1C=NCc1ccc2c(c1)OCO2	562	-4.8% (inactive)	50.7% (inactive)	148	-1.72	-1.79	-0.396	-8.76% (inactive)	-0.254 (inactive)	-1.2e-06 (inactive)	0.00624 (inactive)	inactive	18.3% (inactive)
C/C(Cl)=C/CC1(CN2CCCC2=O)C(=O)NC(=O)NC1=O	584	-2.5% (inactive)	-26.8% (inactive)	102	-1.18	1.93	0.656	-3.98% (inactive)	-0.484 (inactive)	-0.000274 (inactive)	0.00947 (inactive)	inactive	-13.6% (inactive)
CCCCOCCCn1c(N)c(C(=O)OC(C)COC)c2nc3ccccc3nc21 (configuration not stated)	572	-16.3% (inactive)	-75.8% (inactive)	146	0.315	-0.916	-1.54	11.9% (inactive)	-0.0435 (inactive)	-1e-05 (inactive)	0.00527 (inactive)	inactive	21% (inactive)
COc1cc2[nH]c(=O)n(-c3cccc(Cl)c3)c(=O)c2cc1OC	636	-0.6% (inactive)	-128% (inactive)	159	0.96	-1.11	1.07	-1.12% (inactive)	-0.467 (inactive)	-0.000203 (inactive)	0.00492 (inactive)	inactive	-6.85% (inactive)
O=c1[nH]c(=O)n(Cc2ccccc2)c(O)c1C=NCCN1CCOCC1	639	-25.9% (inactive)	-59.7% (inactive)	156	0.666	-2.11	2.73	2.71% (inactive)	-0.393 (inactive)	-1.2e-06 (inactive)	0.00558 (inactive)	inactive	0.831% (inactive)
COCCOC(=O)c1c(N)n(Cc2ccco2)c2nc3ccccc3nc12	431	-13% (inactive)	-107% (inactive)	162	0.196	-0.0973	1.79	0.671% (inactive)	-0.0308 (inactive)	-7.2e-06 (inactive)	0.00535 (inactive)	inactive	15% (inactive)
COCCOC(=O)C1=C(N)Oc2c(c(=O)oc3ccccc23)[C@@]12C(=O)Nc1ccccc12	600	-9.7% (inactive)	-14.5% (inactive)	105	0.613	0.851	-1.5	-2.29% (inactive)	-0.499 (inactive)	2.1e-05 (inactive)	0.00465 (inactive)	inactive	-16.3% (inactive)
CCOc1ccc(-n2c(O)c(C=Nc3ccc(N(CC)CC)cc3)c(=O)[nH]c2=O)cc1	366	-4.7% (inactive)	-63.9% (inactive)	138	0.258	-1.14	0.567	14% (inactive)	-0.361 (inactive)	-0.000118 (inactive)	-0.0068 (active)	inactive	-4.04% (inactive)
CCOc1ccccc1-n1c(O)c(C=Nc2ccc(N(CC)CC)cc2)c(=O)[nH]c1=O	588	-15.7% (inactive)	-43.1% (inactive)	85.2	2.24	-1.62	-0.873	6.04% (inactive)	-0.43 (inactive)	-9.6e-06 (inactive)	0.0078 (inactive)	inactive	7.21% (inactive)
CN1CCc2nc(SCC(=O)OC(C)(C)C)c(C#N)cc2C1	606	-21.6% (inactive)	-56.3% (inactive)	178	-1.57	-0.211	0.501	16% (inactive)	-0.316 (inactive)	-4.7e-05 (inactive)	0.00437 (inactive)	inactive	102% (active)
CCN(CC)c1ccc(N=Cc2c(O)n(-c3cc(OC)ccc3OC)c(=O)[nH]c2=O)cc1	462	2.1% (inactive)	-25.3% (inactive)	172	-0.53	0.14	0.193	16.8% (inactive)	-0.37 (inactive)	-5.8e-05 (inactive)	0.00328 (inactive)	inactive	34.9% (inactive)
O=c1[nH]c(=O)n(CCc2ccccc2)c(O)c1C=NCCCn1ccnc1	364	-0.9% (inactive)	-29% (inactive)	94.5	-0.281	-0.0547	0.509	-2.59% (inactive)	-0.581 (inactive)	1.1e-06 (inactive)	0.00497 (inactive)	inactive	35.6% (inactive)
COc1cccc(CN2CCN(C(=O)COc3ccc4ccccc4c3)CC2)c1	430	-6% (inactive)	-195% (inactive)	210	-0.132	-0.0858	-0.507	11% (inactive)	-0.354 (inactive)	-4.1e-06 (inactive)	0.00527 (inactive)	inactive	16.5% (inactive)
COC(=O)C(O)(c1c[nH]c2ccccc12)C(F)(F)F (configuration not stated)	466	-0.7% (inactive)	-19.2% (inactive)	112	0.726	0.429	-1.12	-5.26% (inactive)	-0.373 (inactive)	1.2e-05 (inactive)	0.00556 (inactive)	inactive	-11.1% (inactive)
